# Test: Toxicity liver stage against HepG2, at 10uM
# Assay type: cell-based
# Design: test concentration 10 uM, cell line HepG2-A16-CD81EGFP
# Settings: human, HepG2-A16-CD81EGFP cells; read-out: INHIBITION
# Procedure, shortened: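 Uninfected HepG2-A16-CD81EGFP cells, 3 × 10^3 per well, 1536-well, plated on prespotted compound at 10 μM final, parasite-free screening media added to match infected plates; puromycin 10 μM positive, DMSO 0.5% negative; run in parallel with 48 h PbLuc assay at 37 °C, 5% CO2; viability by CellTiter-Glo luminescence, normalized to controls.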
row,Structure (SMILES),cytotoxicity at 10 µM
1,COC(=O)N1CCC(Nc2ccc(Cl)c(C#N)n2)CC1,1.96%
2,CC(C)(CNC(=O)c1ccco1)NC(=O)OC(C)(C)C,-2.43%
3,Cc1noc(C2CCCN(C(=O)CCCNc3ncccn3)C2)n1 (stereo not drawn),-3.92%
4,Cc1[nH]ncc1C(=O)NCC1CCC2(CC1)OCCO2,-8.2%
5,CN1CC(=O)N(C2CCNC2)Cc2c(NC3CCCC3)ncnc21 (stereo not drawn),9.46%
6,Cc1ncsc1CN1CC[C@H]2OCC[C@@]2(C(=O)N(C)C)C1,2.93%
7,CCNc1c(NC(=O)NCCOC)c(=O)oc2ccccc12,-2.89%
8,Cn1nc2c(cc1=O)CN(CC(=O)Nc1nccs1)CC2,7.07%
9,O=C(Cc1ccc(O)cc1)N1CCCC(O)(CN2CCOCC2)CC1 (stereo not drawn),-1.45%
10,O=C(c1ccc(O)nc1)N1CCc2ccc(O)cc2C1,-8.77%
11,CCc1ccc(C(=O)O)cc1S(=O)(=O)N(C)c1cccc(C#N)c1,-2.08%
12,Cc1cnc(CNc2ccc(C(=O)NCc3ccco3)cc2C)o1,-4.51%
13,CN(Cc1noc(C2CC2)n1)C1CCN(CC(=O)N2CCOCC2)C1 (stereo not drawn),-5.25%
14,CC(NC(=O)NCCCn1cncn1)c1ccccc1Cl (stereo not drawn),3.01%
15,CCCNC(=O)CCNC(=O)Cc1nc(-c2ccco2)oc1C,23.7%
16,O=C(O)[C@@H]1CCCN1c1nccc(Nc2ccccc2)n1,12.2%
17,CC(C)(C)OC(=O)N1CCCc2ccc(NCc3ncc[nH]3)cc21,-5.99%
18,CCC1CN(C(=O)c2ccc(O)c(C)c2)CCN1C(C)C (stereo not drawn),1.68%
19,Cc1ncsc1CN1C[C@H]2OCC[C@H]2[C@H](C(=O)NCC2CC2)C1,5.6%
20,CC(C)[C@H]1CN(CCCO)C[C@@H]1NC(=O)CCC(F)(F)F,-0.6%
21,Cc1nc(CN(C)C2CCN(CCc3cnn(C)c3)C2)no1 (stereo not drawn),3.63%
22,COCCN1CCC(c2ncc(C(=O)N3CCOCC3)c(C)n2)CC1,1.36%
23,CN(C)CC1(O)CCN(S(=O)(=O)c2ccc(F)c(F)c2)C1 (stereo not drawn),-0.954%

row,Structure (SMILES),cytotoxicity at 10 µM
1,O=c1[nH]c2c(c(=O)n1C1CCCCC1)CCC2NCc1ccccc1 (stereo not drawn),-5.43%
2,Cc1cc(C(=O)N2CCN(c3nc4c(C)cccc4s3)CC2)no1,12.1%
3,O=S(=O)(NCCNc1ccc(-n2cccc2)nn1)c1cccs1,-12.3%
4,CCCc1n[nH]c(C2CN(C(=O)c3ccco3)CCO2)n1 (stereo not drawn),-2.7%
5,c1ccc(Cn2cncn2)c(CNCC2CNc3ccnn3C2)c1 (stereo not drawn),-3.61%
6,CN(Cc1cn2ccccc2c1C#N)C1CCCN(c2cccnn2)C1 (stereo not drawn),-11.9%
7,CC(C)CN1CCCC2(CCN(c3ccc(C#N)cn3)C2)C1 (stereo not drawn),5.22%
8,Cc1nc(C(=O)N2CCCC2c2cnn(C)c2)ccc1C#N (stereo not drawn),-13.4%
9,Cn1cc(CN2CCC3(CCCN3S(C)(=O)=O)CC2)cn1,1.59%
10,Cc1cc(C(C)(O)CNC(=O)CCOCC(C)C)c(C)o1 (stereo not drawn),3.94%
11,CCc1nc(CN2CCCC(Nc3ncnc4ccsc34)C2)no1 (stereo not drawn),52.2%
12,CCS(=O)(=O)N1CCc2ccc(NC(=O)Nc3ccccc3)cc21,42.2%
13,CC(Cn1ccnc1)NC(=O)N(C)Cc1ccco1 (stereo not drawn),-0.687%
14,COCCCN(Cc1ccccc1Cl)C1CCS(=O)(=O)C1 (stereo not drawn),17.1%
15,CC(NC(=O)Cn1cc(-c2ccccc2)cn1)C1CC1 (stereo not drawn),1.36%
16,COc1nc2c(cc1C(=O)N(C)Cc1noc3c1CCCC3)CCC2,0.224%
17,CC(C)c1nc(C2CCCN(C(=O)CN3CCCNC3=O)C2)no1 (stereo not drawn),-4.1%
18,OC1CCCN(Cc2ccnc(-c3cccnc3)n2)C1 (stereo not drawn),14%
19,O=C(N[C@]12CC1CN(C(=O)c1ccco1)C2)c1ccco1 (stereo partly drawn),-0.479%
20,COc1ccc(CN(C)Cc2cccc(C#N)c2)c(OC)c1,-4.48%
21,Cc1ncc(CN(C)C(=O)Nc2cccc(CN3CCOC3=O)c2)s1,-2.27%
22,CN(Cc1ccoc1)c1ccc(-c2nccn2C)nn1,-5.12%
23,CCCC(=O)NC(C(=O)OC)c1cc(F)ccc1F (stereo not drawn),8.55%

row,Structure (SMILES),cytotoxicity at 10 µM
1,Cc1cnn(CCCN2C(=O)CCc3ccccc32)c1,1.39%
2,COc1cccc2c1CCN(C(=O)NCCc1nccn1C)C2,2.38%
3,COc1ccc(NC(=O)Cc2c(C)nc3c(c2C)c(=O)[nH]n3C)cn1,7.32%
4,CC(C)(C)C(N)C1=NC(=C2N=CN=N2)NO1 (stereo not drawn),-16.9%
5,CN(C)CCN1CC2(CCN(C(=O)c3cnccn3)CC2)OC1=O,9%
6,Cc1nn(C)c(N2CCOCC2)c1CNC1CCc2ccccc21 (stereo not drawn),-0.704%
7,COc1ccc(C(O)CNC(=O)NCCc2csc(C)n2)cc1 (stereo not drawn),-6.16%
8,CN1CCOC(C(=O)N2CCC3(CCCC3)CC2)C1 (stereo not drawn),-1.52%
9,Cc1nc(CC2CCCN(Cc3nc(N)c4ccccc4n3)C2)no1 (stereo not drawn),-41.3%
10,Cc1nnsc1C(=O)NCC1CCN(c2ccccn2)CC1,11.9%
11,CC(C)c1nc2c(n1C)CCN(CC(=O)Nc1nccs1)C2,1.88%
12,CN(C)CCNC(=O)c1cnc2c(c1)nc(-c1ccccc1Cl)n2C,10.6%
13,CNC(=O)C1CN(C(=O)Cc2ccc(OC)cc2)Cc2cn(C)nc21 (stereo not drawn),2.99%
14,CC(Cn1ccnc1)NC(=O)NCCc1ccccn1 (stereo not drawn),-6.05%
15,Cc1cc(C)c(CNC(=O)NCC2CCCOC2)c(=O)[nH]1 (stereo not drawn),-8.19%
16,CCCC(C)N(C)Cc1nnc(-c2ccc(Br)s2)o1 (stereo not drawn),-1.16%
17,O=C(CCn1cncn1)NCC1CCS(=O)(=O)C1 (stereo not drawn),-48.3%
18,CC(=O)N1CCc2c(nc(N(C)C)nc2NCCC2CCCCO2)C1 (stereo not drawn),5.22%
19,Cc1ccc(OCCCSC2=NCCN2)cc1,-9.66%
20,CC(C)c1noc(CNc2ccccc2CC(=O)N(C)C)n1,-10.6%
21,COc1ccc(CCNC(=O)C2CCOC2)c(Cl)c1 (stereo not drawn),-2.27%
22,O=C(O)Cn1nc(-c2ccccc2F)ccc1=O,2.87%
23,Cc1nc(CN2C[C@@H]3CN(C(=O)c4ccnnc4)C[C@@H]3C2=O)cs1,-7.41%

row,Structure (SMILES),cytotoxicity at 10 µM
1,Cc1c(Cl)cccc1NC(=O)CCNc1ccc(C#N)cn1,-0.106%
2,CC(C)C(=O)Nc1ccc(Sc2nncn2C)c(Cl)c1,-1.18%
3,CN(Cc1ccc(-n2ccnc2)cc1)Cc1ncc[nH]1,3.69%
4,Cc1nc(N2CCCC2)nc(C)c1NS(=O)(=O)c1ccccc1F,-3.92%
5,O=C(NCC[S+]([O-])c1ccccc1)NCC(F)(F)F (stereo not drawn),-1.09%
6,COc1ccccc1Cc1cc(O)nc(NC(C)CN(C)C)n1 (stereo not drawn),2.32%
7,CCOc1ccc(CC(CNC(=O)c2sccc2C)C(N)=O)cc1 (stereo not drawn),-4.18%
8,Cc1nc(CN2C[C@@H]3CCCO[C@@H]3[C@H](NC(=O)CC3CC3)C2)cs1,9.2%
9,CN(C)C(=O)CNC(=O)c1cc2ccccc2nc1N1CCCC1,-6.18%
10,O=C(NCCCn1cccn1)c1nc2ccccc2[nH]1,-7.16%
11,O=C(NCCNS(=O)(=O)c1cccc(Cl)c1)C1CCCO1 (stereo not drawn),11.5%
12,O=C(Cn1ccc2ccccc21)NCc1cc(N2CCOCC2)ncn1,4.44%
13,CSc1ccc(CNC(=O)C2CC(=O)N(C(C)(C)C)C2)cc1 (stereo not drawn),4.69%
14,CC(=O)N(C)Cc1ccccc1NC(=O)N(C)CCc1cccs1,-10.4%
15,Cc1nn(CC(=O)N2CCN(Cc3cn(C)nc3C)CC2)cc1Br,-6.28%
16,CC(=O)NC1CCCN(C(=O)CCc2cccnc2)C1 (stereo not drawn),19.8%
17,CC(NC(=O)CCn1cccn1)c1ccc2c(c1)OCCO2 (stereo not drawn),-7.79%
18,COc1cccc(CSCC(=O)NCc2cccnc2)c1,-46.3%
19,CC(C)(C)OC(=O)N1CCC(C(=O)NCCNc2ncccn2)CC1,-10.3%
20,CC(C)NC(=O)N1CC[C@@H]2[C@@H]1CC(=O)N2Cc1cccnc1,4.67%
21,Cc1ccc(-c2cc(CNC(=O)N3CCOC(C)C3)on2)cc1 (stereo not drawn),-6.09%
22,CCN1CCO[C@@H]2CN(C(=O)c3ccc4[nH]ccc4c3)CC[C@@H]2C1,-116%
23,O=C1CCCN1CCCNCc1cc(O)c2cccc(Cl)c2n1,4.05%

row,Structure (SMILES),cytotoxicity at 10 µM
1,CC(C)c1cc(NC(=O)CN2CCC(N3CCNC3=O)CC2)on1,-10.7%
2,CSc1ccc(C(CN)N2CCc3sccc3C2)cc1 (stereo not drawn),-5.93%
3,CC1(C)CNC(=O)c2nc(C3CCN(C(=O)C4CC4)CC3)[nH]c2C1,2.26%
4,CC(=O)N(C)Cc1ccccc1NC(=O)c1ccccc1C,1.18%
5,Cc1cnn(CCNCC(=O)N2CCN(c3ncccn3)CC2)c1,-0.0264%
6,CSc1nccc(N2C[C@@H](CN3CCCCC3)[C@@H](CO)C2)n1,-3.59%
7,Cc1cc(C(=O)Nc2cccn(Cc3ccc(F)cc3)c2=O)on1,5.38%
8,CCCOC(C)C(=O)NCc1cc2n(n1)CCCN(C1CCCCC1)C2 (stereo not drawn),2.5%
9,Cc1cc(NC(=O)C(c2cccc(F)c2)N2CCOCC2)ccn1 (stereo not drawn),0.278%
10,CNC(=O)COC1COC2(CCN(c3cnccn3)CC2)C1 (stereo not drawn),-8.44%
11,CCC(NCCn1cc(C)cn1)C(=O)Nc1cc(C)on1 (stereo not drawn),4.52%
12,CCN(CCn1cccn1)Cc1nc(-c2cccs2)oc1C,-0.179%
13,CN(C)c1nc(NCc2ccccc2Cn2cccn2)ncc1F,54.4%
14,O=C(NC1CC1)N1CCc2ccc(=O)n(Cc3ccncc3)c2CC1,-0.972%
15,CCc1n[nH]c(C2CN(C(=O)c3cc4c(s3)CCCC4)CCO2)n1 (stereo not drawn),-10.1%
16,CCN(CC)Cc1cn2c(n1)CN(C(=O)c1cc(C)on1)CC2,6.17%
17,COc1cccc(N2CC3(CCN(c4cnccn4)C3)CC2=O)c1 (stereo not drawn),0.0227%
18,O=C(c1cccnc1)N1C[C@@H](c2ccccc2)[C@@]2(CCNC2=O)C1,-6.23%
19,Cc1cc(N2CCN(C(=O)c3cnn(C(C)C)c3)CC2)cc(C)n1,-15.2%
20,COc1ccc(S(=O)(=O)NCCC(O)c2ccccc2)c(C)c1 (stereo not drawn),0.174%
21,CN(Cc1ccco1)Cc1cnc2n1CCN(S(C)(=O)=O)CC2,-2.75%

# From ChEMBL document CHEMBL4513216, “Probing the Open Global Health Chemical Diversity Library for Multistage-Active Starting Points for Next-Generation Antimalarials” (ACS Infect Dis, 2020)
